From ChEMBL document CHEMBL1122155, “Synthesis and biological evaluation of novel pyrimidine nucleoside analogues of 1,4-oxathiane, 1,4-dithiane, and 1,4-dioxane” (1982)
“And” between values parts separate entries of the source, which are not always exact repeats. Identical values can stand only once.

Tests used:
MDAY-D2 = test: In vitro antitumor activity (tumor cell growth inhibition) against MDAY-D2 cells; assay type: functional, Mus musculus
Summary of the method: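 MDAY-D2 cells in Alpha MEM with 10% fetal calf serum, penicillin and streptomycin. Seeded at 10^3–10^4 cells/mL. Next day, compound dissolved in Me2SO and diluted in medium was added (final 0.5% Me2SO), with duplicate wells per concentration. Coulter counts after 5–6 days, before controls reached maximal density. ID50 was read from log-log plots of concentration vs cell number, with controls as 100%.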

K562 [1] = test: In vitro antitumor activity against human erythroleukemia K-562 cells; assay type: functional
Summary of the method: (§1)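 L1210 and K-562 cells grown in RPMI 1640 with 10% fetal calf serum plus penicillin/streptomycin. Suspensions of 10^3–10^4 cells/mL were plated, and compound (Me2SO stock diluted in medium) was added the following day. Final Me2SO was 0.5%, with two wells per concentration. Cells were counted by Coulter counter at 5–6 days. ID50 was taken from log-log concentration vs cell number plots, with untreated controls as 100%.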

L1210 [2] = test: In vitro antitumor activity against mouse […] leukemia L1210 cells; assay type: functional; summary of the method: as §1
K562 [3] = test: In vitro antitumor activity (tumor cell growth inhibition) against human erythroleukemia K-562 cells; assay type: functional; summary of the method: as §1
L1210 [4] = test: In vitro antitumor activity against mouse […] leukemia L1210; assay type: functional
Summary of the method: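 L1210 cells in RPMI 1640 with 10% fetal calf serum and penicillin/streptomycin were seeded at 10^3-10^4 cells/mL. Compounds were dissolved in Me2SO, diluted in medium, and added the next day (final 0.5% Me2SO, matching controls), in duplicate wells. After 5-6 days, before controls peaked, cells were Coulter-counted. ID50 was read from log-log concentration vs cell-number plots, with controls as 100%.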

L1210 [5] = test: In vitro antitumor activity (tumor cell growth inhibition) against mouse […] leukemia L1210; assay type: functional; summary of the method: as §1
K562 [6] = test: In vitro antitumor activity (tumor cell growth inhibition) against human erythroleukemia K-562; assay type: functional; summary of the method: as §1

Structure (SMILES)	ID50 (MDAY-D2) [µM]	ID50 (K562 [1])	ID50 (L1210 [2])	further results
O=c1[nH]c(=O)n(C2COCCO2)cc1F (stereo not drawn)	> 1000	>1.09 mM l-1 and >0.97 mM l-1	> 970 µM	–
O=c1[nH]cc(F)c(=O)[nH]1 [FLUOROURACIL]	0.2	0.0023 mM l-1 and 0.0046 mM l-1	–	–
O=c1[nH]c(=O)n(C2COCC[S+]2[O-])cc1F (stereo not drawn)	–	> 1010 µM	–	ID50 (K562 [3]): > 990 µM
O=c1[nH]c(=O)n(C2CCCO2)cc1F (stereo not drawn) [TEGAFUR]	–	–	–	ID50 (L1210 [4]): 8.4 µM
O=c1[nH]c(=O)n(C2COCCS2)cc1F (stereo not drawn)	4600	>1.06 mM l-1 and >1.05 mM l-1	> 1060 µM	–
O=c1[nH]c(=O)n(C2CSCCS2)cc1F (stereo not drawn)	500	> 1020 µM	0.65 mM l-1 and 0.23 mM l-1	–
O=c1ccn(C2CSCCS2)c(=O)[nH]1 (stereo not drawn)	–	> 1050 µM	240 µM	–
Cc1cn(C2CSCCS2)c(=O)[nH]c1=O (stereo not drawn)	–	670 µM	0.23 mM l-1 and 0.21 mM l-1	–
O=c1[nH]c(=O)n(C2=COCCS2)cc1F	–	–	–	ID50 (L1210 [5]): 20 µM; ID50 (K562 [6]): 380 µM
O=c1[nH]c(=O)n(C2CSCCO2)cc1F (stereo not drawn)	1400	>1 mM l-1 and 0.46 mM l-1	> 1010 µM	–
